Active and inactive are the calls of the source.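 The calls were made as follows: active = compounds whose response rose with dose, given a half-maximal potency and peak effect versus acetylcholine; inactive = the rest.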
Biological target: Muscarinic acetylcholine receptor M3 (Homo sapiens) (UniProt P20309)
Assay: potentiation of ACh at human M3 – CHO cells, calcium fluorescence, counter-screen, dose response (AID 588745)
Conditions: CHO hM3 cells, Fluo-4 calcium fluorescence, PAM mode; series mostly up to 30 µM; % ACh max response: at the top concentration
Outline: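 Assay system – human M3 CHO cells · Reagent – ACh EC20 followed by ACh EC80 · Times – compound 144 s before EC20 ACh, EC80 ACh 86 s later, 37 °C · Measured by – Fluo-4 calcium fluorescence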

SMILES | % ACh max response
Cc1nc2sc(C(=O)NCc3ccncn3)c(N)c2c(C)c1Cl | 15.1 (inactive)
Cc1nc2sc(C(=O)NCc3ccc4c(c3)OCO4)c(N)c2c(C)c1Cl | 15.9 [at 36.8 µM] (inactive)
Cc1nc2sc(C(=O)NCc3cccnc3)c(N)c2c(C)c1Cl | 14.8 [at 45.3 µM] (inactive)
Cc1nc2sc(C(=O)NCCc3ccncc3)c(N)c2c(C)c1Cl | 28.6 (inactive)
Cc1nc2sc(C(=O)NCc3nccs3)c(N)c2c(C)c1Cl | 29.5 (inactive)
Cc1nc2sc(C(=O)NCc3cccc(F)c3F)c(N)c2c(C)c1Cl | 8.6 (inactive)
Cc1nc2sc(C(=O)NCc3ccccc3)c(N)c2c(C)c1Cl | 13.2 [at 37.4 µM] (inactive)
Cc1nc2sc(C(=O)NC3CC3)c(N)c2c(C)c1Cl | 18.7 (inactive)
Cc1nc2sc(C(=O)NCc3ccncc3)c(N)c2c(C)c1Cl | 7.68 [at 45.3 µM] (inactive)

Reference: PubChem BioAssay AID588745 (Vanderbilt Specialized Chemistry Center, 2011)
